V-ATPase pH – regulators of yeast V-ATPase proton pumping, primary screen, pHLuorin cytosolic pH fluorescence; hit rate 0.37% among 350,000; AID 504577, 2011; S. cerevisiae; response, % at 10 µM; in the data active = response mostly above about 7.3%, no sharp cut-off; inactive = mostly below about 5.4%; note: actives read high
T cell modulator – modulators of CD8 T cell-vesicle binding, primary screen, mouse 2C CD8+ T cells, flow cytometry. 2C CD8+ T cell-vesicle binding; stronger effect = lower value. hit rate 0.068% among 330,000. response (vesicle binding), % at 7 µM;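 active = response, share of CD8 T cells binding vesicles, and their 90th percentile fluorescence all below set limits, cut at about 80% in these data, passing the limit was not always enough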;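 note: values below 100% mean blocked vesicle binding to the CD8+ T cells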
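Assay system: 2C TCR transgenic mouse naive CD8+ T cells, MACS-purified | Read-out: CD8+ gate FL2 mean fluorescence as % of same-row positive control | Signal: High-throughput flow cytometry with anti-B7-1 and anti-CD8 staining | Timing: Binding step 1.5 h, 37 °C, antibody labelling 20 min, ice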
Beta2AR agonist – beta2AR agonists driving receptor internalization, primary screen, cell-based, FAP fluorogen, flow cytometry; hit rate 0.43% among 340,000; response, % (no concentration beside the values); Am2.2-beta2AR cells;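 active = response above a set limit, near 3 SD of response in nonfluorescent compounds, cut at about 42% in these data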
Target sequence (P07550 whole entry, looked up): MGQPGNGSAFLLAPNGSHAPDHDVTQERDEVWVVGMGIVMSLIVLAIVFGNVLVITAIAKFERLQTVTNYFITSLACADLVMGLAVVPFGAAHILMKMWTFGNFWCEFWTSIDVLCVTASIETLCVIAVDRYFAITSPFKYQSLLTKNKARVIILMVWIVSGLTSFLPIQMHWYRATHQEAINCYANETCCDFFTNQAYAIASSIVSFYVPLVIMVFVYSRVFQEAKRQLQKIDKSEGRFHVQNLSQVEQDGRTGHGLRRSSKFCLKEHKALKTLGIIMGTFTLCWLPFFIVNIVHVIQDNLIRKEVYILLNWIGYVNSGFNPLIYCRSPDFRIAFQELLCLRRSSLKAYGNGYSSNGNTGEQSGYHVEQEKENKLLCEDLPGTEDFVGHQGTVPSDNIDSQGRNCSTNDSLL
rCAG RNA binder – binders of r(CAG) RNA repeats, primary screen, biochemical, fluorescence. r(CAG) RNA repeat, TO-PRO-1 dye displacement fluorescence. inhibition, % at 3 µM. hit rate 1.3% among 370,000;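 active = inhibition above the plate cutoff, the mean of all test compounds on that plate plus 3 SD, cut at about 35% in these data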;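 note: 0% = DMSO alone and 100% = 100 µM mitoxantrone as full dye displacement; higher means more dye released from RNA so lower well fluorescence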
Exocytosis inh – LAMP-1 surface exposure blockers, TALL-104 cells – cell-based, flow cytometry, MLPCN library, primary screen. TALL-104 LAMP-1 surface exposure; cells stimulated with thapsigargin and PMA. hit rate 0.66% among 360,000. AID 651702, 2012. inhibition, % at 10 µM;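 active = inhibition above about 55%, limit read from the data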
MPTP block – mitochondrial permeability transition pore inhibitors, primary screen, biochemical, isolated mouse mitochondria, absorbance; hit rate 1.4% among 360,000; Ca2+ swelling absorbance, 30 min; AID 602449, 2012; inhibition, % at 10 µM;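 active = inhibition of 50% or more, scaled per plate between neutral and stimulator controls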;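 note: 0% = DMSO wells given calcium and 100% = 1 mM EGTA wells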
MPTP counter – fluorescence retest of MPTP screen hits in isolated mitochondria, single concentration; shares compounds with MPTP block; membrane potential, Rhodamine 123 fluorescence; inhibition, % at 10 µM; hit rate 78% among 5,000; in the data active = inhibition above about 22%;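 note: 0% = DMSO vehicle and 100% = positive control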
MPTP swell DR – mitochondrial permeability transition pore inhibitors, dose response, biochemical, absorbance, uHTS hits; shares compounds with MPTP block; isolated mitochondria swelling; IC50, µM; hit rate 58% among 780; AID 651561, 2012; in the data active = IC50 below about 20 µM
MPTP cs DR – fluorescent counter-screen in isolated mitochondria, dose response, counter-screen for MPTP inhibitor project, biochemical, fluorescence, uHTS hits; shares compounds with MPTP block; isolated mitochondria counterscreen, fluorescence read-out; IC50, µM; hit rate 49% among 780; in the data active = IC50 below about 80 µM
* = called active by the depositor; i = inactive; ? = inconclusive; nt = no result shown. Rows were chosen to be rich in hits. Some 3.8% of all compounds tested hit in one or more screens of this group.

SMILES	V-ATPase pH	T cell modulator	Beta2AR agonist	rCAG RNA binder	Exocytosis inh	MPTP block	MPTP counter	others
CCOC(=O)N1CCN(C(=O)C[C@H]2C[C@@]3(C(=O)OC)C(=C[C@H](COCc4ccccc4)O[C@@H]3C)N(Cc3ccc4c(c3)OCO4)C2=O)CC1	nt	nt	nt	2	nt	nt	nt
N/C(=N\N=C/c1ccc(Br)cc1)N/N=C\c1ccc(Br)cc1	3	206	7	8	63*	59*	-6	MPTP swell DR=i;MPTP cs DR=37*
CCN(CC(=O)Nc1cccc(OC)c1)c1ncnc2sc(C)c(C)c12	-3	449	-2	-4	3	72*	68*
Cc1ccc(NC(=S)NNC(=S)Nc2cccc(C(F)(F)F)c2)cc1	7	208	-2	16	18	73*	53*
Clc1ccc2[nH]cc(-c3nnnn3-c3ccccc3)c2c1	2	504	-7	12	-2	76*	82*
Cc1nn(-c2ccccc2)c2sc(C(=O)N3CCN(C(c4ccccc4)c4ccc(Cl)cc4)CC3)cc12 (configuration not stated)	nt	nt	nt	10	nt	nt	nt
CN1\C(=C/C=C/C=C/C=[N+](C)C)C(C)(C)c2ccccc21	-2	nt	-33	-337	-20	112*	59*
Cc1nn(-c2ccc(NC(=O)c3ccncc3)cc2)c(C)c1Cl	0	187	8	-4	-12	80*	79*
O=C(Nc1ccccc1)Nc1cccc2ccccc12	2	591	2	4	?	71*	75*
Cc1ccc(Cn2cc(COC(=O)Nc3ccc(F)cc3)nn2)cc1	nt	nt	nt	-1	nt	nt	nt
CCOC(=O)c1c2c3c(cccc3[nH]c1=O)C(=O)c1ccccc1-2	0	624	16	3	-2	-2	nt
COC(=O)C1=C(C(=O)OC)[C@]2([C@@H]3CC=CCN[C@@H](Cc4ccccc4)C(=O)N3Cc3ccccc3)C=C[C@H]1O2	-3	nt	2	5	13	0	nt
O=C(Nc1ccc(Cl)cc1)c1ccc(-n2cccn2)c([N+](=O)[O-])c1	-5	194	8	-2	0	73*	66*
Cc1cccc(C)c1NC(=S)Nc1ccc(Cl)c(Cl)c1	0	170	14	1	1	98*	97*
N#Cc1ccc(Cn2ccc3ccc(-c4ccc5ccn(C(=O)c6ccccc6)c5c4)cc32)cc1	nt	nt	nt	16	nt	nt	nt
Cc1cc(Nc2cccc(F)c2)nc(-c2ccccc2O)n1	-2	511	12	31	12	59*	51*
CCOC(=O)c1ccc(NC(=S)Nc2ccccc2)cc1	0	197	-9	3	-2	88*	95*
NC(=O)c1ncn([C@@H]2O[C@H](C(=O)N[C@H](Cc3c[nH]c4ccccc34)C(=O)N3CCN(CC(=O)N4CCCC4)CC3)[C@@H](O)[C@H]2O)n1	nt	nt	nt	0	nt	nt	nt
COc1ccc(OCc2nnc(NC(=O)Nc3ccc(F)cc3)s2)cc1	23	314	1	24	-2	74*	82*
Oc1cc2ccccc2cc1-c1n[nH]c(=S)o1	0	379	14	23	-2	96*	71*
OCC1(Cc2ccc(Cl)cc2)CCN(CCCc2ccccc2)CC1	-3	277	7	-5	4	53*	-10	MPTP swell DR=10*
O=C(Nc1ccc(F)cc1)OCc1cn(Cc2ccccc2C(F)(F)F)nn1	nt	nt	nt	-1	nt	nt	nt
CCCC(NCC(O)COc1ccc(-c2ccccc2)cc1)c1ccccc1 (configuration not stated)	3	375	21	-3	33	55*	5	MPTP swell DR=4*;MPTP cs DR=48*
COCC1CCN(C(=O)C2CCN(c3nc(-c4ccccc4)nc4c3CCC4)CC2)C1 (configuration not stated)	-4	551	-18	-7	-4	0	nt
O=C(NC1CCCCN(Cc2cccc(Cl)c2)C1=O)c1ccc(F)c(F)c1 (configuration not stated)	nt	nt	nt	1	nt	nt	nt
SMILES	V-ATPase pH	T cell modulator	Beta2AR agonist	rCAG RNA binder	Exocytosis inh	MPTP block	MPTP counter	others
Fc1ccc(NC(=S)NNc2ncc(C(F)(F)F)cc2Cl)c(F)c1	2	178	22	-1	0	94*	94*
Cc1cc(C)nc(/N=C(\N)Nc2ccc(C(C)C)cc2)n1	-1	295	-9	14	1	53*	56*
Cc1nc2ccccc2cc1OCc1ccc(Cl)cc1	-3	372	3	0	7	96*	104*
COCCn1c(C)cc(C(=O)CSc2nc(C)cc(C)c2C#N)c1C	6	181	-1	-4	2	66*	4	MPTP swell DR=i;MPTP cs DR=58*
COc1ccc(-n2c(SCC(=O)NCCCSC)nnc2-c2ccncc2)cc1	nt	nt	nt	2	nt	nt	nt
CCCCCCCCCCn1ccc(=N)cc1	4	150	15	0	-4	65*	90*
COC(=O)[C@]12C[C@H](CC(=O)N3CCC(c4ccccc4)CC3)C(=O)N(Cc3ccc(Cl)cc3Cl)C1=C[C@H](C(C)(C)C)O[C@@H]2C	nt	nt	nt	4	nt	nt	nt
Cc1ccc(C(=O)N/N=C/c2cccc(OC(=O)/C=C/c3ccco3)c2)cn1	-3	198	-2	1	2	0	nt
O=C(CSc1nc2ccccc2nc1N1CCCCC1)N1CCN(S(=O)(=O)c2cc(Cl)ccc2Cl)CC1	nt	nt	nt	8	nt	nt	nt
Clc1ccc(OCCCCCN2CCCC2)c(Br)c1	1	300	1	0	1	-5	nt
Clc1ccc(OCCCN2CCCCC2)c(Br)c1	3	165	12	-1	-4	78*	-3	MPTP swell DR=i;MPTP cs DR=>80
CNc1ccccc1/C(O)=C(\C#N)C(=O)NCc1cccc2ccccc12	nt	nt	nt	12	nt	nt	nt
CCOC(=O)c1c(C)[nH]c(C(=O)N/N=C/c2cc([N+](=O)[O-])ccc2O)c1C	2	472	25	4	-3	56*	11
O=C(NNc1cccc(Cl)n1)Nc1cccc(C(F)(F)F)c1	-3	113	-17	8	-1	70*	72*
C#CCOCCOCCOCCNc1nc(N2CCN(C(=O)[C@H](CCC(=O)O)n3cc([C@@H](N)CCCCN)nn3)CC2)nc(N2CCN(C(=O)[C@H](CCC(=O)O)n3cc([C@@H](N)CCCCN)nn3)CC2)n1	3	185	-4	4	-1	3	nt
CSc1cccc(NC(=S)NN/C(=N/S(=O)(=O)c2ccccc2)N2CCCC2)c1	nt	nt	nt	5	nt	nt	nt
CC1(C)CC(=O)C2=C(C1)NC1=C(C(=O)c3ccccc31)C2c1ccc(Cl)cc1 (configuration not stated)	-5	203	0	6	8	98*	52*
COC(=O)[C@]12C[C@H](CC(=O)NCCCN3CCCC3=O)C(=O)N(Cc3ccc(Cl)cc3Cl)C1=C[C@H](C(C)C)O[C@@H]2C1CC1	nt	nt	nt	4	nt	nt	nt

High-throughput results: PubChem, several laboratories
